UHRF1 binding = blocks human UHRF1 binding to methylated DNA; UHRF1 binding to methylated oligo, TR-FRET; AID 687016; Q96T88; 0.75% of 370,000 active; inhibition, % at 4.4 µM; in the data active = inhibition above about 21%;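 also: UHRF1 SRA domain binding a hemimethylated CpG hairpin DNA probe; 0% = median of test compound wells and 100% = reference inhibitor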
Target sequence (Q96T88 whole entry, looked up, the tested form may be a part): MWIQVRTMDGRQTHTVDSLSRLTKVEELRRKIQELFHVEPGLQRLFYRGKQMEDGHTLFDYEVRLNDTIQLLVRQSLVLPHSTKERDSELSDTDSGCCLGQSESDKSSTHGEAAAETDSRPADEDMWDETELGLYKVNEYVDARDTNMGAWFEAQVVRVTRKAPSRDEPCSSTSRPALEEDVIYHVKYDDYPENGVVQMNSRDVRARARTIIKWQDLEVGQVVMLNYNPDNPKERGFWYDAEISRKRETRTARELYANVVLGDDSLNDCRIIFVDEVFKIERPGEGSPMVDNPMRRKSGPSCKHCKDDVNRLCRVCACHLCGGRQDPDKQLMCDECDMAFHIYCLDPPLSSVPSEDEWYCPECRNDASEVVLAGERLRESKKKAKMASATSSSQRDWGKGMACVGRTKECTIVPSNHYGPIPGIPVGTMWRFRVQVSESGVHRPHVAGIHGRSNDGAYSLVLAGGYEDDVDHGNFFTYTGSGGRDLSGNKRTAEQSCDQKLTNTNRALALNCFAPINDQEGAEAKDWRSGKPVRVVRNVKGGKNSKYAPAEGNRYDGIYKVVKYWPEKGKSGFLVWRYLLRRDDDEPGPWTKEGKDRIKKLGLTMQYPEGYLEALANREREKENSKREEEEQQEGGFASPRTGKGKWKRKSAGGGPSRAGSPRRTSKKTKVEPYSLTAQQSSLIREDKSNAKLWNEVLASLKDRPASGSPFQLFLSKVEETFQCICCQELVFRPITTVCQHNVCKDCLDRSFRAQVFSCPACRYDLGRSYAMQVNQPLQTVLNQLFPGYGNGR
MBD2 DNA inh = MBD2-methylated oligo binding inhibition; Q9UBB5; TR-FRET, MBD2 binding to methylated oligonucleotide; inhibition, % at 4.4 µM; 0.31% of 370,000 active; in the data active = inhibition above about 13%
TDP2 inh = TDP2 (human) inhibition, absorbance primary screen; O95551; recombinant TDP2, T5PNP hydrolysis, p-nitrophenol absorbance 415 nm; inhibition, % at 12.8 µM; 0.34% of 370,000 active; AID 720702;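 active = inhibition above the mean of all tested compounds plus 3 SD, set per campaign, cut at about 25% in these data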;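 also: 0% = DMSO with enzyme and 100% = buffer with substrate but no TDP2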
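Assay system: recombinant human TDP2 / Reagent: T5PNP substrate at 5 mM, a TopII-DNA adduct mimic / Measured by: epi absorbance from released p-nitrophenol / Evaluation: % inhibition relative to enzyme-containing and enzyme-free wells / Control set: enzyme-free and DMSO wells / Replicates: each compound tested once, singlicate / Schedule: enzyme reaction with compound for 2 h at 37 °C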
ARFGAP1 inhibitor = rat ARFGAP1 inhibition | Q62848 | Arfgap1-stimulated ARF1 GTP hydrolysis, GDP FP detection | inhibition, % at 16.5 µM | 0.26% of 360,000 active | AID 651572;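 active = inhibition above a per-plate limit, mean inhibition of low control wells plus 3 SD, cut at about 25% in these data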;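 also: 0% = DMSO wells with enzyme and 100% = wells lacking Arfgap1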
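Repeats: one replicate per compound; assay system: rat Arfgap1 catalytic domain, aa 1-136; times: enzyme reaction 120 min at 25 °C after 20 min preincubation; detection: FP of antibody-bound GDP Alexa 633 tracer, ex 620/em 688 nm; benchmarks: high control wells lacking Arfgap1, low control full reaction with DMSO; reagent: human ARF1(Δ1-17)-GTP substrate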
ASAP1 inh = blocks human ASAP1-stimulated Arf1 GTP hydrolysis; GDP FP detection; inhibition, % at 16.5 µM; 0.19% of 360,000 active; AID 624377;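 also: 0% = vehicle with enzyme and substrate and 100% = no enzyme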
LEDGF integ inh = blocks HIV-1 LEDGF/p75-dependent DNA integration | inhibition, % at 3.7 µM | 0.64% of 370,000 active | TR-FRET IN-LEDGF/p75 DNA integration, Eu/Cy5;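 active = inhibition above the screen-wide mean plus 3 SD, cut at about 13% in these data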;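 also: signal is the Cy5 over europium emission ratio at 671 and 618 nm; 0% = plate median of compound wells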
TDP2 inh conf = human TDP2 inhibition, confirmation | shares compounds with TDP2 inh | recombinant human TDP2, absorbance read-out | inhibition, % at 12.8 µM | 22% of 1,100 active | AID 743263;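 also: 0% = vehicle with enzyme and 100% = no enzyme buffer only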
IN multimer up = activates HIV-1 integrase multimerization in LEDGF counter-screen. shares compounds with LEDGF integ inh. TR-FRET HIV-1 integrase multimerization, biochemical. activation, % at 7.7 µM. 17% of 2,000 active. AID 1053131; in the data active = activation above about 8.9%
TR-FRET interf = counter-screen for LEDGF/p75 integration inhibitors: TR-FRET optical interference | TR-FRET optical interference counterscreen, HIV-1 IN multimerization | 2,000 tested, under 10 active | inhibition, % at 7.7 µM | shares compounds with LEDGF integ inh;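 active = inhibition above the mean over all tested compounds plus 3 SD, which no compound reached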;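 also: 0% = integrase with antibodies and DMSO and 100% = antibodies without integrase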
IN-LEDGF confirm = confirmation of HIV-1 LEDGF/p75-dependent integration inhibitors | 36% of 2,000 active | shares compounds with LEDGF integ inh | TR-FRET LEDGF/p75-dependent HIV-1 integration, biochemical | AID 1053136 | inhibition, % at 3.7 µM; in the data active = inhibition above about 14%
Starred values were filed as active, the others as inactive; · = no result given. The list is not random: actives were taken first. Their share in the collection is about 2%. Rule as the data show it, unless noted: active = inhibition above about 25%; inactive = the rest.

SMILES | UHRF1 binding | MBD2 DNA inh | TDP2 inh | ARFGAP1 inhibitor | ASAP1 inh | LEDGF integ inh | TDP2 inh conf | IN multimer up | TR-FRET interf | IN-LEDGF confirm
COC[C@@H]1CCCN1c1cccc2c1S(=O)(=O)N1CC[C@H](C1)O2 | -1 | -3 | 7 | · | · | 2 | · | · | · | ·
COC(=O)[C@]12C[C@H](CC(=O)NCc3ccc(C)o3)C(=O)N(Cc3ccc(Cl)cc3Cl)C1=C[C@H](C(C)(C)C)O[C@@H]2C | -1 | -2 | -7 | · | · | -1 | · | · | · | ·
CCCC(=Nc1ccc(N)cc1)C1=C(O)C(C(=O)OC)C(C)(C)CC1=O (centres undefined) | 17 | 3 | 53* | -8 | -6 | 54* | 12 | 21* | -75 | 5
CCc1ccc(-c2cc(C(=O)N/N=C/c3ccccn3)[nH]n2)cc1 | -2 | -4 | -6 | 6 | 13 | -2 | · | · | · | ·
COc1ccc(CC(Cc2ccc(OC)c(OC)c2)NC=O)cc1OC | -1 | 0 | -4 | 10 | -6 | 16* | · | -2 | 11 | -4
CCOC(=O)C1CCN(C(=O)COC(=O)c2ccc(Br)o2)CC1 | -4 | -6 | -9 | -3 | 3 | -3 | · | · | · | ·
O=C1C(Nc2ccc(O)cc2)=C/C(=N/S(=O)(=O)c2cccs2)c2ccccc21 | 3 | -11 | 78* | 9 | 32* | 55* | 78* | 7 | -26 | 70*
CCCCCn1c(NC(=O)c2ccco2)c(S(=O)(=O)c2ccc(C)cc2)c2nc3ccccc3nc21 | 14 | 1 | 69* | -4 | 18 | 17* | 1 | 17* | -61 | 21*
O=C1C=C(NCCc2cc(Br)c(O)c(Br)c2)C(=O)c2ncccc21 | 14 | -16 | 48* | -8 | 4 | 28* | 60* | 16* | -56 | 75*
O=C(NC1CCN(S(=O)(=O)c2ccc(Cl)c(F)c2)CC1)c1cccnc1 | -1 | -2 | 8 | -4 | -5 | 4 | · | · | · | ·
Cc1cccc(NC(=S)Nc2cccc3ccccc23)c1 | -4 | -2 | 25* | 3 | 4 | 8 | -2 | · | · | ·
COC(=O)c1c(C)oc2c1cc(NS(=O)(=O)c1ccc(C(=O)O)cc1)c1ccccc12 | 1 | 5 | 1 | 5 | 0 | 4 | · | · | · | ·
COc1ccc2c(COC(=O)CC3Sc4ccccc4NC3=O)cc(=O)oc2c1 (centres undefined) | -1 | -3 | 2 | -6 | 0 | 0 | · | · | · | ·
O=C(Nc1nc(-c2ccccc2)cs1)c1cccnc1 | -7 | -3 | 9 | 0 | -2 | 2 | · | · | · | ·
c1ccc(-c2cccc3[nH]cc(-c4ccccc4)c23)cc1 | -3 | -4 | -5 | · | · | -1 | · | · | · | ·
COC(=O)c1cc(C)nc2c1C(=O)C(=O)C=C2N1CCOCC1 | 12 | 5 | 87* | -8 | -7 | 38* | 89* | 1 | -4 | 78*
COCCCN1C(=O)[C@H](CC(=O)NCc2cccs2)[C@]2(C(=O)OC)CCCCC=C12 | -4 | 3 | 3 | · | · | -3 | · | · | · | ·
Cc1[nH]c2ccccc2c1/C=N/Nc1nncn1N | 15 | -4 | 74* | 3 | 5 | 74* | 4 | 3 | -17 | 1
Cc1cccc(Nc2nc(N)c([N+](=O)[O-])c(NCCO)n2)c1 | 2 | 1 | -7 | -5 | -9 | -4 | · | · | · | ·
Nc1ccc(N2CCOCC2)c2nonc12 | 30* | 19* | 92* | 10 | 6 | 22* | 36* | 6 | -21 | 8
COc1ccc(S(=O)(=O)Nc2cc(SCC(=O)O)c(O)c3ccccc23)cc1 | -1 | -13 | 43* | -5 | 6 | 21* | 50* | 9 | -31 | 33*
O=C(O)c1ccccc1C(=O)Nc1ccccc1 | 1 | -1 | -4 | -4 | -1 | 2 | · | · | · | ·
CCOc1ccc2nc(NC(=S)N(C)C)sc2c1 | -2 | 0 | 26* | -2 | 7 | 14* | 17 | 2 | -9 | 9
COc1ccc(C(O)c2nccc3cc(OC)c(OC)cc23)cc1OC (centres undefined) | 18 | 12 | 34* | -7 | -5 | 29* | 16 | 0 | -1 | 3
O[C@H](COc1ccc(F)cc1)CN1CCC(C(O)(c2ccccc2)c2ccccc2)CC1 | 1 | -1 | -5 | · | · | 2 | · | · | · | ·
SMILES | UHRF1 binding | MBD2 DNA inh | TDP2 inh | ARFGAP1 inhibitor | ASAP1 inh | LEDGF integ inh | TDP2 inh conf | IN multimer up | TR-FRET interf | IN-LEDGF confirm
O=S(=O)(Nc1ccc(O)c2ccccc12)c1cccs1 | 0 | -6 | 50* | -3 | -1 | 26* | 30* | 2 | -9 | 13
CC(=O)N(C1=C(N2CCOCC2)C(=O)c2ccccc2C1=O)c1ccc(C(=O)O)cc1 | 4 | -7 | 40* | 8 | 3 | 17* | 24 | 2 | -8 | 17*
Cc1nnc(N/N=C/c2ccco2)n1N | 4 | -9 | 69* | 8 | -2 | 43* | 7 | 5 | -24 | -3
CCCCCC1NC(=O)NC1CCCCCC(=O)O (centres undefined) | 0 | -4 | 2 | 9 | -13 | -1 | · | · | · | ·
Cc1nnc(N/N=C/c2ccccc2C(F)(F)F)n1N | 2 | -4 | 52* | 1 | -6 | 45* | 10 | 0 | 1 | 3
O=C(O)c1ccc(NC2=C/C(=N/S(=O)(=O)c3cccs3)c3ccccc3C2=O)cc1 | 3 | -15 | 60* | -10 | 11 | 31* | 73* | 9.1* | -32 | 75*
CCOC(=O)c1ccc(NC(=S)NCC(O)c2ccccc2)cc1 (centres undefined) | -2 | -3 | 8 | 2 | -3 | 2 | · | · | · | ·
Nc1ccn([C@@H]2O[C@H](C(=O)Nc3cc(C(F)(F)F)cc(C(F)(F)F)c3)[C@@H](O)[C@H]2O)c(=O)n1 | -2 | -3 | -12 | -5 | -3 | 8 | · | · | · | ·
Cc1ccc(CN2CCCCC(NC(=O)c3cccc(C(F)(F)F)c3)C2=O)cc1 (centres undefined) | 0 | -1 | 8 | · | · | -2 | · | · | · | ·
CCN(CC)CCCNc1ccc2ncn3c4ccc(O)cc4c(=O)c1c23 | -208 | -21 | 87* | 1 | -23 | 36* | 28* | 20* | -71 | 14*
CCc1nnc(N/N=C\c2ccc(OC(C)=O)c(OC)c2)n1N | 3 | 2 | 54* | 6 | -5 | 30* | 4 | -1 | 5 | -3
O=C(NC1=NC2(C=C3CCCCC3n3c(=O)n(-c4ccccc4)c(=O)n32)CN1CC1CC1)c1ccccc1 (centres undefined) | 1 | -6 | 5 | · | · | 3 | · | · | · | ·

Compound activity: PubChem BioAssay, The Scripps Research Institute Molecular Screening Center
